Source: paper PMC11252382 (Acta Pharmaceutica Sinica. B, 2024)

Experiments:
DOX-induced HF mice [1] = experiment: Serum CK and LDH activity in DOX-induced HF mice; assay type: in vivo, mouse (ICR); settings: glycnsisitin A i.p. daily Days 15–28
Summary of the method: (§1)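 Male ICR mice (about 40 g, 10-week-old, SPF) received a single i.p. DOX dose of 15 mg/kg; heart failure was established by Day 14. On Days 15–28 they were dosed i.p. daily with test compound (50, 100 or 200 mg/kg), cedilanid 150 mg/kg, or PBS 10 mL/kg. Blood was taken 8 h after dosing on Day 29 and spun 4500 rpm, 15 min, 4 °C. Serum CK and LDH activities and BNP and NT-proBNP were measured by kits. Mean ± SEM.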

transferrin [2] = experiment: Immunoblot of transferrin in heart tissues; assay type: in vivo, mouse
TFRC [3] = experiment: Immunoblot of TFRC in heart tissues; assay type: in vivo, mouse; settings: glycnsisitin A with or without DOX, DOX alone in HF tissue
[4] = tested on: primary adult rat cardiomyocytes; experiment: Total ROS by DCFH-DA staining, flow cytometry; assay type: cell-based
DOX-induced HF mice [5] = experiment: Survival in acute DOX-induced HF mouse model; assay type: in vivo, mouse (ICR)
Summary of the method: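 Male ICR mice (about 40 g, 10 weeks) had acute heart failure induced by a single i.p. 15 mg/kg DOX dose. From Day 15 to 28 they were dosed i.p. daily with test compound (50, 100 or 200 mg/kg), cedilanid 150 mg/kg or PBS 10 mL/kg. Deaths were recorded daily, and survival was analysed by Kaplan–Meier.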

[6] = tested on: primary adult rat cardiomyocytes; experiment: Trypan blue staining of dead cells, primary cardiomyocytes + DOX; assay type: cell-based
[7] = tested on: myocardium of DOX-treated mice; experiment: Myocardial iron content; assay type: in vivo, mouse; settings: with or without glycnsisitin A, ferrozine, 550 nm
Summary of the method: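 Heart tissue from DOX-induced heart-failure mice (± test compound) was homogenised in lysate. Homogenate was mixed 1:1 with permanganate-containing solution A and held 1 h at 60 °C, then cooled. Iron (ferrozine) detection reagent was added for 30 min at room temperature. Absorbance was read at 550 nm and iron content calculated from a standard curve.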

[8] = tested on: primary adult rat cardiomyocytes; experiment: LDH release of primary cardiomyocytes; assay type: cell-based; settings: 12 h
Summary of the method: (§2)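 Cardiomyocytes came from male SD rats (about 280 g), isolated by Langendorff collagenase II/hyaluronidase perfusion and purified by three gravity sedimentations. They were cultured on laminin in M199 with 10% FBS, penicillin-streptomycin and glutamine. Cells were exposed with or without DOX and with or without test compound for 12 h. Cells and supernatant were measured with commercial ATP and LDH-activity kits. Mean ± SEM.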

DOX-induced HF mice [9] = experiment: Echocardiography in DOX-induced HF mice; assay type: in vivo, mouse (ICR); settings: compared with cedilanid
Summary of the method: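 Male ICR mice (~40 g, 10 weeks) got a single i.p. DOX 15 mg/kg, with HF established by Day 14. On Day 28, 8 h post-dose, mice were anesthetized with avertin on a 37 °C table. M-mode short-axis scans at papillary level (10 MHz, 10–20 cycles) gave LVAWd.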

[10] = tested on: primary adult rat cardiomyocytes; experiment: LDH activity in supernatant of primary cardiomyocytes, TFRC neutralization; assay type: cell-based; settings: DOX + glycnsisitin A; with or without TFRC block
Summary of the method: (§3)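 Adult cardiomyocytes were isolated from male Sprague-Dawley rats (about 280 g) by Langendorff perfusion with collagenase II and hyaluronidase. They were purified by three gravity sedimentations and cultured on laminin in M199 with 10% FBS, pen-strep and glutamine. Cells were pretreated with TFRC-neutralizing antibody (level not stated), then given DOX ± test compound for 12 h. Cells and supernatant were assayed with commercial LDH-activity or ATP kits. Mean ± SEM.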

[11] = tested on: primary adult rat cardiomyocytes; experiment: Alamar blue assay, DOX-injured primary cardiomyocytes; assay type: cell-based
Summary of the method: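 Cardiomyocytes came from male Sprague-Dawley rats (~280 g) by Langendorff perfusion with collagenase II/hyaluronidase/BSA and stepwise CaCl2. Cells were purified by three gravity sedimentations and cultured on laminin in M199 with 10% FBS, penicillin-streptomycin and 1% glutamine. DOX-injured cells received test compound, and viability was read by alamar blue.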

TFRC [12] = experiment: Protein half-life of TFRC after CHX; assay type: cell-based; settings: compared with control
[13] = tested on: primary adult rat cardiomyocytes; experiment: ATP levels of primary cardiomyocytes; assay type: cell-based; settings: 12 h
Summary of the method: as §2

transferrin [14] = target: T1, transferrin (Homo sapiens, UniProt P02787); experiment: Protein half-life of transferrin after CHX; assay type: cell-based; settings: compared with control
DOX-induced HF mice [15] = experiment: Heart histology; assay type: in vivo, mouse (ICR); settings: compared with cedilanid
Summary of the method: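 Heart failure was induced in male ICR mice by a single i.p. DOX dose (15 mg/kg). Test compound (50/100/200 mg/kg), cedilanid ([…]) or PBS was then given i.p. daily on Days 15–28. Hearts were collected on Day 29, fixed in 4% paraformaldehyde and sectioned. H&E staining was scored for myocardial histopathology; Masson trichrome was quantified as relative fibrosis area.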

DOX-induced HF mice [16] = experiment: BNP and NT-proBNP levels in DOX-induced HF mice; assay type: in vivo, mouse (ICR); settings: compared to DOX-induced HF mice
Summary of the method: as §1

[17] = tested on: primary adult rat cardiomyocytes; experiment: Iron content of primary cardiomyocytes, TFRC neutralization; assay type: cell-based; settings: glycnsisitin A + DOX; with or without NAb-anti-TFRC pretreatment
Summary of the method: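 Langendorff-isolated adult rat cardiomyocytes in six-well plates were pretreated ± TFRC-neutralizing antibody, then given DOX and test compound. After two PBS washes, cells were lysed 2 h at room temperature on a shaker. Lysate was mixed 1:1 with permanganate-containing solution A and held 1 h at 60 °C, then cooled. Ferrozine iron reagent was added for 30 min at room temperature. A550 was read and iron calculated from a standard curve.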

[18] = tested on: primary adult rat cardiomyocytes; experiment: Mitochondrial ROS by MitoSOX staining; assay type: cell-based; settings: 10 μmol/L glycnsisitin A with 8.6 μmol/L DOX, 6 h, confocal
Summary of the method: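 Primary adult rat cardiomyocytes in glass-bottomed confocal dishes received test compound and/or DOX for 6 h. They were then loaded with MitoSOX Red for 30 min at 37 °C, 5% CO2, in the dark, and washed three times with warm HBSS containing Ca/Mg. Fluorescence was imaged by laser confocal microscopy (ex 396/em 610 nm).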

transferrin [19] = target: T1, transferrin; experiment: Relative mRNA level of transferrin in cardiomyocytes; assay type: cell-based; settings: cultured cardiomyocytes
transferrin [20] = target: T1, transferrin; experiment: SPR on transferrin-coated CM5 sensor chips; assay type: binding
Summary of the method: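 Test compound was flowed over at a range of concentrations and response units recorded. KD was derived by the instrument's evaluation fitting.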

[21] = tested on: transferrin–TFRC interaction; experiment: Cellular immunoprecipitation of transferrin with TFRC; assay type: cell-based; settings: anti-His immunoprecipitation, blotted anti-transferrin and anti-TFRC
TFRC [22] = experiment: Relative mRNA level of TFRC in cardiomyocytes; assay type: cell-based; settings: cultured cardiomyocytes
H9C2 cardiomyocytes = experiment: Alamar blue cell viability, DOX-injured H9C2 cardiomyocytes; assay type: cell-based, rat; settings: in vitro model of DOX-induced cardiomyocyte injury
Summary of the method: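 H9C2 cells were grown in DMEM with 10% FBS and penicillin-streptomycin at 37 °C, 5% CO2, then seeded at 5000/well overnight. Cells were co-treated with DOX and test compound for 12 h, then incubated 4 h in medium with 10% alamar blue. Fluorescence was read at ex 530/em 590 nm. Viability = (treated − medium)/(control − medium) × 100; EC50 calculated.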

[23] = tested on: primary adult rat cardiomyocytes; experiment: ATP content of primary cardiomyocytes, TFRC neutralization; assay type: cell-based; settings: DOX-injured cardiomyocytes + glycnsisitin A; with or without NAb-anti-TFRC
Summary of the method: as §3

cancer cells = settings: clinical limitation; ref [29]; cited from earlier work
HF patients = settings: supplementation; ref [8], [9]; cited from earlier work

T1 sequence (P02787 20-698, species assumed): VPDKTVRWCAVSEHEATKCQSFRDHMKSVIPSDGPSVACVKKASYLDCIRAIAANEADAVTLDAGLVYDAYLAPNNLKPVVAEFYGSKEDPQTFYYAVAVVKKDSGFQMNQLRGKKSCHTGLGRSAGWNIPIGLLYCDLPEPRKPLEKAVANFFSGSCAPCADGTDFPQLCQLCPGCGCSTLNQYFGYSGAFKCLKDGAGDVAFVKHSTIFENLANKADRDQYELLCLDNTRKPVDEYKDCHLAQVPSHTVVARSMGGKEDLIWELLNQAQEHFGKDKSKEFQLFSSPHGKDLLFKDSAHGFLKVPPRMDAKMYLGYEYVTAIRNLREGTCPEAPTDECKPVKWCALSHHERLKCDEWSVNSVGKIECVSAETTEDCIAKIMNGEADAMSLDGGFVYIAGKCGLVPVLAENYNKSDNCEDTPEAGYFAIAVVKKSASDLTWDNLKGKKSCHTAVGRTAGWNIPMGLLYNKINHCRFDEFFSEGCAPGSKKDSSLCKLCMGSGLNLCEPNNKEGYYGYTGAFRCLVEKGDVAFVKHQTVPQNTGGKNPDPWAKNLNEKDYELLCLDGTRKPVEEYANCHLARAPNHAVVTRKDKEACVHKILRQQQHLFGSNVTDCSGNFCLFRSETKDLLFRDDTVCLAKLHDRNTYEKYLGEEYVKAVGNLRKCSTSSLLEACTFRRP

## COc1cccc2c1C(=O)c1c(O)c3c(c(O)c1C2=O)C[C@@](O)(C(=O)CO)C[C@@H]3O[C@H]1C[C@H](N)[C@H](O)[C@H](C)O1 [DOX, doxorubicin, reference compound]
DOX-induced HF mice [1]
  serum CK activity: markedly increased
  serum LDH activity: markedly increased
Transferrin [2]; DOX-treated mice, immunoblot ratio to GAPDH
  decrease in transferrin expression in heart tissue: over 50%
TFRC [3]
  TFRC level in mouse myocardium: decreased levels of both transferrin and TFRC
[4]
  ROS levels, DOX alone: dramatically increased
DOX-induced HF mice [5]; single i.p. 15 mg/kg DOX
  mortality rate: 50%
[6]; 8.6 μmol/L DOX for 24 h, compared with solvent control
  increase in the number of trypan blue-positive cells: approximately fourfold
[7]
  myocardial iron content: significant loss of iron
[8]
  LDH release, DOX alone: elevation in the release of lactate dehydrogenase (LDH)

## CC(C)[C@@H]1NC(=O)[C@@H]2Cc3ccc(cc3)O[C@H]3C[C@H](NC3=O)C(=O)N3CCC[C@H]3C(=O)N[C@@H](Cc3ccc(O)cc3)C(=O)N[C@@H](C(=O)N[C@@H](C(C)C)C(=O)N2)c2cc(ccc2O)C[C@@H](C(=O)O)NC1=O [Glycnsisitin A]
DOX-induced HF mice [9]
  diastolic LV anterior wall diameter (LVAWd): thicker diastolic LV anterior wall diameter
[10]
  LDH content in supernatant: much lower
[11]
  cell survival (alamar blue): proved the primary cell protective function
TFRC [12]
  TFRC stability (in words): decreased TFRC stability
DOX-induced HF mice [1]
  serum CK activity: completely reversed
  serum LDH activity: completely reversed
Transferrin [2]; regardless of the presence of DOX
  total transferrin level in mouse myocardium: significantly increased the total transferrin levels
TFRC [3]
  TFRC level in mouse myocardium: consistent with the trend observed for TFRC
[13]; presence vs absence of glycnsisitin A, with DOX
  total ATP levels following DOX induction: a substantial difference was observed
[13]; primary cardiomyocytes without DOX
  total ATP levels, normal conditions: did not have an impact on ATP levels
Transferrin [14]
  half-life of transferrin protein (in words): could increase the half-life of transferrin protein
DOX-induced HF mice [15]; H&E
  pathology score: lower pathology score
DOX-induced HF mice [15]; Masson trichrome
  collagen deposition: lesser collagen deposition
DOX-induced HF mice [16]
  BNP level: lower levels
  NT-proBNP level: lower levels
DOX-induced HF mice [5]; 200 mg/kg i.p. daily Days 15–28 after DOX 15 mg/kg i.p.
  overall survival rate: 90%
DOX-induced HF mice [5]; 50, 100, 200 mg/kg i.p. daily Days 15–28 after DOX
  survival rate, dose dependence: increased in a dose-dependent manner
[6]; DOX 8.6 μmol/L + glycnsisitin A
  cardiotoxicity / cell death (trypan blue): significantly attenuated the cardiotoxicity induced by DOX and reduced cell death
[7]
  myocardial iron content: effectively restored to normal
[17]
  iron content, DOX-treated cardiomyocytes: restored the decline in iron content
[8]
  LDH release, DOX + glycnsisitin A: significantly suppressed
[18]
  mitochondrial ROS generation: significantly attenuated the excessive generation of mitochondrial ROS
Transferrin [19]
  transferrin mRNA level: did not affect the mRNA content of transferrin
Transferrin [20]
  Kd: 2410 nM
[21]
  content of immunoprecipitated transferrin: much higher
TFRC [22]
  TFRC mRNA level / transcription: increased the TFRC transcription
H9C2 cardiomyocytes
  cardioprotective activity, relative to glycnsisitins B and C: stronger cardioprotective activity than glycnsisitins B and C
[23]
  ATP production: noticeably augmented ATP production

## C[C@@H](CN1CC(=O)NC(=O)C1)N1CC(=O)NC(=O)C1 [dexrazoxane (DXZ), dexrazoxane]
Cancer cells
  chemotherapy resistance: potential to confer chemotherapy resistance to cancer cells

## ferric derisomaltose [ferric derisomaltose (FDI)]
HF patients
  HF symptoms and rehospitalization: could alleviate HF symptoms and reduce rehospitalization
